The full list was thinned out, with hits kept by preference.
IDH1 mut inh: IDH1 R132H (human) inhibition; O75874; 70,000 tested, 0.18% active; IDH1 R132H reductase, diaphorase/resazurin fluorescence, 60 min; inhibition, % at 10 µM; AID 624101; in the data active = inhibition above about 34%; inconclusive = no clear call, values can overlap the other calls; inactive = below about 11%;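 also: 0% = DMSO and 100% = no enzyme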
Target sequence (O75874 whole entry R132H): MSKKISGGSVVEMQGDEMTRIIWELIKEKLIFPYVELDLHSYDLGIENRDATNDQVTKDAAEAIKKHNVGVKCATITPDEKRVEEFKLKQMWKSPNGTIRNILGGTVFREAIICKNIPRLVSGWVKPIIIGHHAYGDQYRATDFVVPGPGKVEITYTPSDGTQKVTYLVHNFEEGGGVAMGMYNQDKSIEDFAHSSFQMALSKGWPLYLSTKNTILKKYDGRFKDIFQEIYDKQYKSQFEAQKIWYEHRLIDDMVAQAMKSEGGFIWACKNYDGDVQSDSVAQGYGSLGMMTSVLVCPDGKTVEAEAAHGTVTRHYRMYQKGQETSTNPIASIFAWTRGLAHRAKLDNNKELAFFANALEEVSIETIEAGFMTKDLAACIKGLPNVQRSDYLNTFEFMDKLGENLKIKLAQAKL
GASC1 inh: inhibitors of human demethylase GASC-1 KDM4C | inhibition, % at 12.5 µM | AID 720574 | 96,000 tested, 0.15% active | GST-KDM4C 2-372, H3K9me3 peptide, LANCE TR-FRET;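 active = mean replicate inhibition above about 25%, with at least 55% of replicates also reaching it, limit read from the data, passing the limit was not always enough; inconclusive = only one of those two conditions met; inactive = neither condition met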
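System: N-terminal GST-fused human GASC-1 (KDM4C) fragment, residues 2-372 / Amount: 10 nM GST-KDM4C in enzyme reaction / Also added: H3K9me3 peptide with Fe(II)/2OG / Times: 30 min demethylation and 1 h detection at room temperature / Signal: LANCE TR-FRET / Read-out basis: Fall in 671/618 emission ratio as inhibition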
T cruzi growth-1: T. cruzi proliferation inhibition; T. cruzi beta-gal in NIH3T3, GalScreen luminescence, 90 h; inhibition, % at 8.34 µM; 77,000 tested, 5.9% active; AID 624255;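 active = mean inhibition above about 93%, with at least 55% of replicates each passing it, limit read from the data, passing the limit was not always enough; inconclusive = only one of those two conditions holds; inactive = neither condition holds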
T cruzi growth-2: blocks T. cruzi growth in NIH3T3 host cells; shares compounds with T cruzi growth-1; T. cruzi beta-gal in NIH3T3, GalScreen luminescence, 90 h; inhibition, % at 8.35 µM; 5,600 tested, 72% active; AID 651739;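 active = mean replicate inhibition above about 95% and at least 55% of replicates individually reaching it, limit read from the data; inconclusive = only one of the two criteria is met; inactive = neither criterion is met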
T cruzi growth-3: blocks T. cruzi growth in NIH3T3 host cells; shares compounds with T cruzi growth-1; T. cruzi beta-gal in NIH3T3, GalScreen luminescence, 90 h; 5,600 tested, 21% active; inhibition, % at 2.09 µM;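 active = mean inhibition above about 95%, with at least 55% of replicates also reaching it, limit read from the data; inconclusive = meets just one of the two conditions; inactive = meets neither condition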;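 also: plate controls were neutral control median for no effect and positive control median for full effect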
NIH3T3 tox: NIH/3T3 (mouse) viability loss. cytotoxicity (signal decrease), % at 8.35 µM. 5,600 tested, 14% active. NIH/3T3 viability, CellTiter-Glo ATP luminescence, 90 h. shares compounds with T cruzi growth-1;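 active = mean signal decrease across replicates above about 35% based on untreated-well scatter, with enough replicates individually passing, limit read from the data; inconclusive = no rule stated though some were filed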;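 also: 0% = median of neutral control wells and 100% = median of positive control wells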
3T3 cytotox 2: NIH/3T3 (mouse) viability loss | shares compounds with T cruzi growth-1 | NIH/3T3 viability, CellTiter-Glo ATP luminescence, 90 h | inhibition, % at 24.9 µM | 5,600 tested, 56% active | AID 651744;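 active = mean loss of cell viability signal at or above a set limit, and enough replicates individually reaching it; inconclusive = meets only the mean limit or only the replicate share; inactive = meets neither condition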;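 also: 0% = median of neutral control wells and 100% = median of positive control wells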
Numbers without * were called inactive; u = inconclusive; x = not tested or not shown.

SMILES	IDH1 mut inh	GASC1 inh	T cruzi growth-1	T cruzi growth-2	T cruzi growth-3	NIH3T3 tox	3T3 cytotox 2
COC(=O)C[C@H]1CC[C@H]2[C@@H](COc3ccc(NC(=O)c4cc(F)cc(F)c4)cc3C(=O)N2C)O1	x	-2	-47	x	x	x	x
COCC(=O)N(C)C[C@@H]1Oc2ncc(C3=CCCCC3)cc2C(=O)N([C@@H](C)CO)C[C@H]1C	0	0	19	x	x	x	x
CC(C)C#Cc1ccc2c(c1)O[C@H](CN(C)C(=O)C1CCCCC1)[C@H](C)CN([C@H](C)CO)S2(=O)=O	x	-4	100*	108*	88	13	105*
COCC(=O)N1[C@H](CO)[C@H](c2ccc(C#CCC3CCCC3)cc2)[C@@H]1C#N	0	-1	89	x	x	x	x
N#C[C@@H]1[C@@H](c2ccc(C#Cc3ccccc3F)cc2)[C@H](CO)N1C(=O)C1CCCCC1	x	-7	87	x	x	x	x
Cc1cc(C(=O)Nc2cccc3c2O[C@H](CN(C)Cc2ccc(C(F)(F)F)cc2)[C@H](C)CN([C@H](C)CO)C3=O)n(C)n1	x	-1	18	x	x	x	x
N#C[C@@H]1[C@H](c2ccc(C#CC3CCCCC3)cc2)[C@H](CO)N1S(=O)(=O)c1ccccc1	x	-1	80	x	x	x	x
COC(=O)C[C@H]1CC[C@H]2[C@H](COc3ccc(NS(=O)(=O)c4ccc(F)cc4)cc3C(=O)N2C)O1	x	-1	97*	28	2	-7	-3
OC[C@@H]1[C@H](c2ccc(-c3ccc(F)cc3)cc2)[C@H]2CN(Cc3cccnc3)CCCCN12	x	-1	90	x	x	x	x
C[C@H]1CCCCO[C@@H](CN(C)S(=O)(=O)c2ccccc2)[C@@H](C)CN([C@@H](C)CO)C(=O)c2cc(N(C)C)ccc2O1	-1	0	107*	69	14	19	17
O=C(NCC1CCCCC1)[C@@H]1[C@@H](CO)[C@@H]2Cn3c(ccc(-c4ccncc4)c3=O)[C@H]1N2	x	0	13	x	x	x	x
C[C@H](CO)N1C[C@H](C)[C@@H](CN(C)S(=O)(=O)c2ccc(Cl)cc2)OCCCC[C@H](C)Oc2ccc(NC(=O)Nc3ccc4c(c3)OCO4)cc2C1=O	x	0	106*	114*	104*	2	-3
C[C@@H]1CN([C@@H](C)CO)C(=O)Cc2cc(NC(=O)c3ccncc3)ccc2O[C@@H]1CN(C)C(=O)Nc1ccc(C(F)(F)F)cc1	x	-1	-12	x	x	x	x
C[C@H]1CN([C@@H](C)CO)C(=O)c2cccc(NC(=O)c3nc4ccccc4s3)c2O[C@@H]1CN(C)C(=O)Nc1ccc(C(F)(F)F)cc1	x	0	82	x	x	x	x
Cc1ccc(NC(=O)COc2ccc(Br)cc2Cl)c([N+](=O)[O-])c1	0	x	x	x	x	x	x
COC(=O)c1c(C)oc2ccc(N(C(=O)c3ccccc3)S(=O)(=O)c3cccs3)cc12	-1	x	x	x	x	x	x
CCC(=O)N[C@@H]1CC[C@H](CCn2cc(-c3cccc(OC)c3)nn2)O[C@H]1CO	0	0	-1	x	x	x	x
Cc1ccc(-c2ccc3c(c2)O[C@@H](CN(C)C(=O)C2CCC2)[C@H](C)CN([C@H](C)CO)S3(=O)=O)cc1	x	-2	52	x	x	x	x
Cc1sc2ncnc(NCCOCCO)c2c1C	0	x	x	x	x	x	x
O=C(Nc1ccccc1)N1CCCCN2[C@@H](CO)[C@@H](c3ccc(C#Cc4ccccn4)cc3)[C@@H]2C1	x	1	101*	110*	105*	-3	16
CCNC(=O)[C@@H]1[C@@H](CO)[C@@H]2Cn3c(ccc(C4=CCCC4)c3=O)[C@@H]2N1C(=O)CC1CC1	x	1	u	55	18	0	-11
CCC(=O)N1C[C@H]2[C@@H](c3ccccc31)[C@H](CO)N2C(=O)CC	x	-2	104*	62	-15	-11	-17
Cc1ccc(-n2nnnc2SCC(=O)c2ccc(O)c(O)c2)cc1	0	x	x	x	x	x	x
COCC(=O)N1CCCCN2[C@H](C1)[C@H](c1ccc(-c3ccc(OC)cc3)cc1)[C@@H]2CO	x	1	79	x	x	x	x
COc1cc(NC(=O)C(C)Oc2cccc(Cl)c2)c(C(=O)O)cc1OC (stereo not given)	-1	x	x	x	x	x	x
SMILES	IDH1 mut inh	GASC1 inh	T cruzi growth-1	T cruzi growth-2	T cruzi growth-3	NIH3T3 tox	3T3 cytotox 2
C[C@H]1CN([C@@H](C)CO)S(=O)(=O)c2ccc(-c3cccnc3)cc2O[C@H]1CN(C)C(=O)C1CCC1	-6	2	19	x	x	x	x
COc1ccccc1NC(=O)N1CCCCN2[C@@H](CO)[C@@H](c3ccc(C#CC4CCCC4)cc3)[C@@H]2C1	x	-1	-3	x	x	x	x
O=C(C1CCC1)N1CCCCN2[C@H](CO)[C@@H](c3ccc(-c4ccncc4)cc3)[C@H]2C1	x	15	98*	100*	16	-7	5
COc1ccc(CN(C)C[C@@H]2Oc3ccc(NS(=O)(=O)c4ccc(Cl)cc4)cc3CC(=O)N([C@@H](C)CO)C[C@@H]2C)cc1	1	1	17	x	x	x	x
CCOc1ccc(NC(=O)CC2C(=O)NCCN2C(=O)c2ccccc2)cc1 (stereo not given)	1	x	x	x	x	x	x
CC(=O)N(C)C[C@H]1Oc2ncc(-c3ccccc3F)cc2C(=O)N([C@H](C)CO)C[C@@H]1C	-1	-1	15	x	x	x	x
COc1ccc(S(=O)(=O)N2C[C@@H](O)COC[C@@H]3O[C@@H](CC(=O)NCc4ccc(Cl)c(Cl)c4)CC[C@H]32)cc1	x	-1	168*	89	24	25	42*
C[C@@H]1CN([C@@H](C)CO)C(=O)c2cc(/C=C/c3ccccc3)cnc2O[C@@H]1CN(C)Cc1ccccc1F	0	-3	108*	114*	80	32	56*
COc1ccccc1C#Cc1ccc([C@H]2[C@H](CO)N3CCCCN(C(=O)C4CCCC4)C[C@@H]23)cc1	x	x	107*	106*	106*	43*	105*
C/C=C/c1cnc2c(c1)C(=O)N([C@@H](C)CO)C[C@@H](C)[C@@H](CN(C)Cc1ccc3c(c1)OCO3)O2	0	-1	x	x	x	x	x
CCC(=O)N1CCCCN2[C@H](CO)[C@H](c3ccc(C#Cc4ccccc4)cc3)[C@H]2C1	x	-1	108*	86	44	40*	106*
COc1ccc(CN(C)C[C@H]2OCCCC[C@@H](C)Oc3ccc(NC(=O)Nc4ccc(OC)cc4)cc3C(=O)N([C@H](C)CO)C[C@H]2C)cc1	x	0	109*	105*	105*	2	104*
